From ChEMBL document CHEMBL1649370, “Penetratin analogues acting as antifungal agents” (2011) come the findings set out here.

What all share (format): functional
In assay [1] the test system is Candida albicans. The experiment in a line: Antifungal activity against Candida albicans ATCC 10231 assessed as inhibition of fungal growth at 200 uM after 24 hrs by microplate analysis. To be noted: ATCC 10231, 24 h. In a few lines:
(§1)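 Broth microdilution in RPMI-1640. Peptide DMSO stocks were diluted to final concentrations of 200–3.125, with DMSO ≤2%. Inoculum was 1–5×10³ CFU/mL from Sabouraud-chloramphenicol agar cultures (24 h, 35 °C). Plates were held in a moist, dark chamber at 35 °C: 24 h for C. albicans, 48 h for C. neoformans.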

Assay [2] has as its system Candida albicans. The experiment in a line: Antifungal activity against Candida albicans ATCC 10231 assessed as inhibition of fungal growth at 100 uM after 24 hrs by microplate analysis. To be noted: ATCC 10231, 24 h. In a few lines:
as §1

The subject of assay [3] is Candida albicans. Kind of assay: Antifungal activity against Candida albicans ATCC 10231 assessed as inhibition of fungal growth at 50 uM after 24 hrs by microplate analysis. The note with it: ATCC 10231, 24 h. In a few lines: as §1
Assay [4] deals with Candida albicans. Kind of assay: Antifungal activity against Candida albicans ATCC 10231 assessed as inhibition of fungal growth at 25 uM after 24 hrs by microplate analysis. To be noted: ATCC 10231, 24 h. In a few lines: as §1
The subject of assay [5] is Candida albicans. The experiment in a line: Antifungal activity against Candida albicans ATCC 10231 assessed as inhibition of fungal growth at 12.5 uM after 24 hrs by microplate analysis. To be noted: ATCC 10231, 24 h. In a few lines: as §1
Assay [6] deals with Candida albicans. The experiment in a line: Antifungal activity against Candida albicans ATCC 10231 assessed as inhibition of fungal growth at 6.25 uM after 24 hrs by microplate analysis. The note with it: ATCC 10231, 24 h. A digest of the protocol:
as §1

The test system of assay [7] is Cryptococcus neoformans. The experiment in a line: Antifungal activity against Cryptococcus neoformans ATCC 32264 assessed as inhibition of fungal growth at 200 uM after 48 hrs by microplate analysis. The note with it: ATCC 32264, 48 h. A digest of the protocol:
as §1

In assay [8] the test system is Cryptococcus neoformans. Kind of assay: Antifungal activity against Cryptococcus neoformans ATCC 32264 assessed as inhibition of fungal growth at 100 uM after 48 hrs by microplate analysis. To be noted: ATCC 32264, 48 h. In a few lines: as §1
Assay [9] concerns Cryptococcus neoformans. The experiment in a line: Antifungal activity against Cryptococcus neoformans ATCC 32264 assessed as inhibition of fungal growth at 50 uM after 48 hrs by microplate analysis. To be noted: ATCC 32264, 48 h. In a few lines: as §1
Assay [10] concerns Cryptococcus neoformans. The experiment in a line: Antifungal activity against Cryptococcus neoformans ATCC 32264 assessed as inhibition of fungal growth at 25 uM after 48 hrs by microplate analysis. The note with it: ATCC 32264, 48 h. In a few lines:
as §1

Assay [11] has as its system Cryptococcus neoformans. Kind of assay: Antifungal activity against Cryptococcus neoformans ATCC 32264 assessed as inhibition of fungal growth at 12.5 uM after 48 hrs by microplate analysis. To be noted: ATCC 32264, 48 h. A digest of the protocol:
as §1

In assay [12] the test system is Cryptococcus neoformans. Kind of assay: Antifungal activity against Cryptococcus neoformans ATCC 32264 assessed as inhibition of fungal growth at 6.25 uM after 48 hrs by microplate analysis. The note with it: ATCC 32264, 48 h. A digest of the protocol:
as §1

With `CC[C@H](C)[C@H](NC(=O)[C@H](CCCCN)NC(=O)[C@@H](NC(=O)[C@H](CCC(N)=O)NC(=O)[C@H](CCCNC(=N)N)NC(=O)[C@H](Cc1c[nH]c2ccccc12)NC(=O)[C@H](CCCNC(=N)N)NC(=O)[C@H](Cc1ccccc1)NC(=O)[C@@H](N)Cc1cnc[nH]1)[C@@H](C)CC)C(=O)N[C@@H](Cc1c[nH]c2ccccc12)C(=O)N[C@@H](Cc1ccccc1)C(=O)N[C@@H](CCC(N)=O)C(=O)N[C@@H](CC(N)=O)C(=O)N[C@@H](CCCNC(=N)N)C(=O)N[C@@H](CCCNC(=N)N)C(=O)N[C@@H](CC[S+](C)[O-])C(=O)N[C@@H](CCCCN)C(=O)N[C@@H](Cc1c[nH]c2ccccc12)C(=O)N[C@@H](CCCCN)C(=O)N[C@@H](CCCCN)C(N)=O` (some centres undefined), the inhibition at 200 µM in the assay on Candida albicans [1] and with Cryptococcus neoformans [7] was 100% throughout. Besides, the inhibition at 100 µM in the assay with Candida albicans [2] and in the assay on Cryptococcus neoformans [8] was 100% in each case. In addition, the values for the inhibition at 50 µM with Candida albicans [3] and in the assay on Cryptococcus neoformans [9] were 93.7% and 100%, respectively. The inhibition at 25 µM in the assay on Candida albicans [4] turned out to be 5.96%; with Cryptococcus neoformans [10], 100%. In addition, the inhibition at 12.5 µM with Candida albicans [5] was 3.95%; in the assay on Cryptococcus neoformans [11] it was 99.3%. The inhibition at 6.25 µM amounted to 2.9% with Candida albicans [6] and 95.1% with Cryptococcus neoformans [12].
As for `N=C(N)NCCC[C@H](NC(=O)CNC(=O)[C@@H](N)Cc1ccc(O)cc1)C(=O)N[C@@H](CCCCN)C(=O)N[C@@H](CCCCN)C(=O)N[C@@H](CCCNC(=N)N)C(=O)N[C@@H](CCCNC(=N)N)C(=O)N[C@@H](CCC(N)=O)C(=O)N[C@@H](CCCNC(=N)N)C(=O)N[C@@H](CCCNC(=N)N)C(=O)N[C@@H](CCCNC(=N)N)C(=O)N[C@@H](CS)C(N)=O`, the inhibition at 200 µM in the assay on Candida albicans [1] was 99.1%; with Cryptococcus neoformans [7], 100%. The inhibition at 100 µM in the assay with Candida albicans [2] worked out at 99.1%; with Cryptococcus neoformans [8], 100%. For the same compound, the values for the inhibition at 50 µM in the assay with Candida albicans [3] and with Cryptococcus neoformans [9] were 6.75% and 61.3%, respectively. Moreover, the inhibition at 25 µM turned out to be 6.71% in the assay on Candida albicans [4] and 1.75% in the assay with Cryptococcus neoformans [10]. The inhibition at 12.5 µM in the assay with Candida albicans [5] amounted to 6.12%; in the assay with Cryptococcus neoformans [11], 0%. The inhibition at 6.25 µM in the assay with Candida albicans [6] was 4.97%; in the assay with Cryptococcus neoformans [12], 0%.
Take `C[C@@H]1[C@H](O)[C@@H](C)/C=C/C=C/C=C/C=C/C=C/C=C/C=C/[C@H](O[C@@H]2O[C@H](C)[C@@H](O)[C@H](N)[C@@H]2O)C[C@@H]2O[C@](O)(C[C@@H](O)C[C@@H](O)[C@H](O)CC[C@@H](O)C[C@@H](O)CC(=O)O[C@H]1C)C[C@H](O)[C@H]2C(=O)O` [AMPHOTERICIN B]: the inhibition at 200 µM in the assay on Candida albicans [1] and in the assay on Cryptococcus neoformans [7] was 100% throughout. Moreover, the inhibition at 100 µM with Candida albicans [2] and in the assay on Cryptococcus neoformans [8] was 100% throughout. Moreover, the inhibition at 50 µM in the assay on Candida albicans [3] and in the assay with Cryptococcus neoformans [9] was 100% each time. Also, the inhibition at 25 µM in the assay with Candida albicans [4] and in the assay with Cryptococcus neoformans [10] was 100% each time. Besides, the inhibition at 12.5 µM in the assay with Candida albicans [5] and with Cryptococcus neoformans [11] was 100% each time. The inhibition at 6.25 µM in the assay with Candida albicans [6] and with Cryptococcus neoformans [12] was 100% throughout.
With `CC(=O)N1CCN(c2ccc(OCC3COC(Cn4ccnc4)(c4ccc(Cl)cc4Cl)O3)cc2)CC1` (centres undefined) [KETOCONAZOLE], the inhibition at 200 µM in the assay on Candida albicans [1] and in the assay with Cryptococcus neoformans [7] was 100% each time. Also, the inhibition at 100 µM with Candida albicans [2] and with Cryptococcus neoformans [8] was 100% each time. For the same compound, the inhibition at 50 µM in the assay on Candida albicans [3] and in the assay on Cryptococcus neoformans [9] was 100% in each case. For the same compound, the inhibition at 25 µM in the assay on Candida albicans [4] and in the assay on Cryptococcus neoformans [10] was 100% each time. In addition, the inhibition at 12.5 µM with Candida albicans [5] and in the assay with Cryptococcus neoformans [11] was 100% in each case. For the same compound, the inhibition at 6.25 µM in the assay on Candida albicans [6] and in the assay on Cryptococcus neoformans [12] was 100% in each case.
Regarding “H-KQIKIWFQNKKMKWKK-NH2 [KQIKIWFQNKKMKWKK-NH2]”, the inhibition at 200 µM in the assay with Candida albicans [1] and in the assay with Cryptococcus neoformans [7] was 100% in each case. The inhibition at 100 µM in the assay on Candida albicans [2] and in the assay with Cryptococcus neoformans [8] was 100% in each case. Also, the inhibition at 50 µM in the assay with Candida albicans [3] and in the assay with Cryptococcus neoformans [9] was 100% each time. Besides, the inhibition at 25 µM worked out at 8.41% with Candida albicans [4] and 98.5% in the assay with Cryptococcus neoformans [10]. The inhibition at 12.5 µM with Candida albicans [5] was 5.97%; with Cryptococcus neoformans [11], 72%. Further, the inhibition at 6.25 µM was 3.24% with Candida albicans [6] and 64.5% in the assay on Cryptococcus neoformans [12].
With H-RQIRIWFQNRRMRWRR-NH2, the inhibition at 200 µM in the assay with Candida albicans [1] and with Cryptococcus neoformans [7] was 100% in each case. Also, the inhibition at 100 µM in the assay with Candida albicans [2] and with Cryptococcus neoformans [8] was 100% each time. For the same compound, the figures for the inhibition at 50 µM with Candida albicans [3] and in the assay with Cryptococcus neoformans [9] were 98.9% and 100%, respectively. Further, the inhibition at 25 µM amounted to 6.16% with Candida albicans [4] and 81.7% in the assay with Cryptococcus neoformans [10]. Besides, the inhibition at 12.5 µM in the assay with Candida albicans [5] came to 4.38%; in the assay with Cryptococcus neoformans [11] it was 77.5%. Further, the inhibition at 6.25 µM with Candida albicans [6] came to 3.71%; with Cryptococcus neoformans [12], 43.3%.
For H-RWWKWWWWWRRWKWKK-NH2, the inhibition at 200 µM in the assay on Candida albicans [1] and with Cryptococcus neoformans [7] was 100% in each case. In addition, the inhibition at 100 µM with Candida albicans [2] amounted to 99.1%; in the assay on Cryptococcus neoformans [8] it was 90%. Besides, the values for the inhibition at 50 µM with Candida albicans [3] and with Cryptococcus neoformans [9] were 95.8% and 77.5%, respectively. The inhibition at 25 µM with Candida albicans [4] stood at 30.9%; in the assay with Cryptococcus neoformans [10] it was 44.2%. The values for the inhibition at 12.5 µM in the assay on Candida albicans [5] and in the assay on Cryptococcus neoformans [11] were 14.8% and 31.5%, respectively. Further, the values for the inhibition at 6.25 µM with Candida albicans [6] and in the assay with Cryptococcus neoformans [12] were 8.72% and 22.6%, respectively.

As usually defined, the inhibition is the share of the control response that was lost under treatment.
